According to ChEMBL document CHEMBL4819015, “Design, synthesis, and biological evaluation of hederagenin derivatives with improved aqueous solubility and tumor resistance reversal activity” (Eur J Med Chem, 2021):
Values after ≈ are worked out from the molar mass of the structure shown.

Experiments:
[1] = molecular target: T1, ATP-dependent translocase ABCB1 (Homo sapiens, UniProt P08183); assay: Reversal of P-glycoprotein mediated multidrug resistance in human KBV cells assessed as potentiation of paclitaxel-induced cytotoxicity by measuring cell survival rate at 10 uM measured after 72 hrs by MTT assay; assay type: cell-based
T1 sequence (P08183 whole entry): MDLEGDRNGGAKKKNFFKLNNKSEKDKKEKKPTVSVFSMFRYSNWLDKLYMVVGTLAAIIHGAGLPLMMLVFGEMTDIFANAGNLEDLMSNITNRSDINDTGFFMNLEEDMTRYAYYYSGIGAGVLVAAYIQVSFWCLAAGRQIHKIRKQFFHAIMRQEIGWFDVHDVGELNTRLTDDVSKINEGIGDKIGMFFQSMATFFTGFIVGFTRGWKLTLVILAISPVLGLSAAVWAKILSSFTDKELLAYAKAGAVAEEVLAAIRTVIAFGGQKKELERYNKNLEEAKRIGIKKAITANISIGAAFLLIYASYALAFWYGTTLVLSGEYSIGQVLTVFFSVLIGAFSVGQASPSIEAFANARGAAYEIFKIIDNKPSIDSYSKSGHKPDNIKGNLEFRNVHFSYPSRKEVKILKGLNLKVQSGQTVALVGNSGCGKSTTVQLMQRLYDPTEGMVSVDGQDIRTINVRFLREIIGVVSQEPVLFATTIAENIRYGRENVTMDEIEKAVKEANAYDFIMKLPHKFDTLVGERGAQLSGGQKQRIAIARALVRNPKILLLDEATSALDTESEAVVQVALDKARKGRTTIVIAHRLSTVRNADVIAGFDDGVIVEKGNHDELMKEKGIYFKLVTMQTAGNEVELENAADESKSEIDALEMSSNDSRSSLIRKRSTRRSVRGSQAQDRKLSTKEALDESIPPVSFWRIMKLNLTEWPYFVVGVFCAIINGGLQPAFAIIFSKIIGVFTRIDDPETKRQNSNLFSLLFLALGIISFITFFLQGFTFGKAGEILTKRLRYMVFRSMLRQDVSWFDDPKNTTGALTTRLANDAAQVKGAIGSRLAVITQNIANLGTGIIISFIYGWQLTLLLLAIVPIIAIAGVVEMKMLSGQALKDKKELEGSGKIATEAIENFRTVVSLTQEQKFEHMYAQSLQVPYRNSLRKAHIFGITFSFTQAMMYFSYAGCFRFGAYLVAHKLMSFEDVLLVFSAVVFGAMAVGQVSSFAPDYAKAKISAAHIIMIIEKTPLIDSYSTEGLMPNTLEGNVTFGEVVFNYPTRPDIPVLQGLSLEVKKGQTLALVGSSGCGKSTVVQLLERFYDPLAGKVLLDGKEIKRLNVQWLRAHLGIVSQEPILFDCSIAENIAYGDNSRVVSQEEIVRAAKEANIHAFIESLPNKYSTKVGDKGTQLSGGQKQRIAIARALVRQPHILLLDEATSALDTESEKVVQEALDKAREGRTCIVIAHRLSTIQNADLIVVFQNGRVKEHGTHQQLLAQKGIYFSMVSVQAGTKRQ
How it was run: (§1)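 KBV or MCF-7T cells were grown in DMEM with 10% heat-inactivated FCS, penicillin/streptomycin, 37 °C and 5% CO2, with periodic 10 nM paclitaxel to keep resistance; cells were used in exponential phase. Cells were exposed to test articles for 72 h, given MTT for about 2 h, the medium was removed and DMSO added. A570 gave the survival rate.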

[2] = Induction of apoptosis in human KBV cells assessed as accumulation of cells in Sub-G1 phase at 10 uM measured by flowcytometry method (reference value: 1.9%); assay type: functional
[3] = molecular target: T1, ATP-dependent translocase ABCB1; assay: Reversal of P-glycoprotein mediated multidrug resistance in human KBV cells assessed as paclitaxel-mediated apoptosis by measuring accumulation of cells in Sub-G1 phase in at 5 uM measured by flowcytometry method (Rvb (paclitaxel)= 2.1%); assay type: cell-based
[4] = molecular target: T1, ATP-dependent translocase ABCB1; assay: Reversal of P-glycoprotein mediated multidrug resistance in human KBV cells assessed as paclitaxel-mediated apoptosis by measuring accumulation of cells in Sub-G1 phase in at 10 uM measured by flowcytometry method (Rvb (paclitaxel)= 2.1%); assay type: cell-based
[5] = Antiproliferative activity against human KBV cells in presence of 100 nM Paclitaxel; assay type: functional, cell-based; how it was run: as §1
[6] = Antitumour activity against human KBV cells xenografted in nude mouse assessed as paclitaxel-mediated tumour growth inhibition at 10 mg/kg; assay type: functional; conditions: read-out: TGI
[7] = Aqueous solubility of compound in deionized water at 37 degC measured by UV-vis spectrophotometry
[8] = Cytotoxicity against human KBV cells assessed as cell survival at 10 uM measured after 72 hrs by MTT assay; assay type: functional; conditions: read-out: Activity; how it was run: as §1
[9] = Stability of compound in presence of Porcine liver esterase assessed as residual activity at pH 7.4 measured after 4 hrs; assay type: ADME; conditions: pig, read-out: Stabilty
How it was run: (§2)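 Compound in PBS pH 7.4 with porcine liver esterase, shaken at 37 °C. Aliquots were taken at set times, diluted 10-fold and centrifuged at 14,000 rpm for 5 min. Supernatants were run on C18 HPLC with isocratic 95% methanol/water (0.1% TFA) at 1 mL/min, UV 306 nm. Percent remaining is relative to the 0 h sample.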

[10] = Stability of compound in presence of Porcine liver esterase assessed as residual activity at pH 7.4 measured after 12 hrs; assay type: ADME; conditions: pig, read-out: Stabilty; how it was run: as §2
[11] = Stability of compound in presence of Porcine liver esterase assessed as residual activity at pH 7.4 measured after 24 hrs; assay type: ADME; conditions: pig, read-out: Stabilty; how it was run: as §2
[12] = molecular target: T1, ATP-dependent translocase ABCB1; assay: Inhibition of P-glycoprotein mediated Rhodamine-123 efflux in human KBV cells assessed as Rhodamine-123 accumulation measured after 2 hrs by flowcytometry; assay type: cell-based; conditions: dose 5-10 µM
How it was run: (§3)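 KBV or MCF-7T cells were pretreated with or without compound for 2 h, then loaded with rhodamine 123 for 30 min. Cells were harvested and washed three times in PBS. Flow cytometry of 10,000 cells gave mean fluorescence intensity; mean ± SD, n = 3.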

[13] = molecular target: T1, ATP-dependent translocase ABCB1; assay: Inhibition of P-glycoprotein mediated Rhodamine-123 efflux in human MCF-7T cells assessed as Rhodamine-123 accumulation measured after 2 hrs by flowcytometry; assay type: cell-based; conditions: dose 5-10 µM; how it was run: as §3
[14] = molecular target: T1, ATP-dependent translocase ABCB1; assay: Inhibition of P-glycoprotein mediated Flutax1 efflux in human KBV cells assessed as Flutax1 accumulation at 5 uM […] by flowcytometry; assay type: cell-based
[15] = molecular target: T1, ATP-dependent translocase ABCB1; assay: Inhibition of P-glycoprotein mediated Flutax1 efflux in human KBV cells assessed as Flutax1 accumulation at 10 uM measured after 2 hrs by flowcytometry; assay type: cell-based; conditions: mcf-t, in the assay text read “human MCF-7T cells” for “human KBV cells”
[16] = Cytotoxicity against human KBV cells assessed as cell survival measured after 72 hrs by MTT assay; assay type: functional, cell-based; how it was run: as §1
[17] = Cytotoxicity against human MCF-T cells assessed as cell survival measured after 72 hrs by MTT assay; assay type: functional, cell-based; how it was run: as §1

| SMILES | cell survival rate [1] [%] | viability at 10 µM [8] [%] | other results |
| --- | --- | --- | --- |
| CC1(C)CC[C@]2(C(=O)OCc3ccccc3)CC[C@]3(C)C(=CC[C@@H]4[C@@]5(C)Cc6nccnc6[C@@](C)(CO)[C@@H]5CC[C@]43C)[C@@H]2C1 | 18.17 | – | Activity [2]: 2.3%; Activity [3]: 15.6%; Activity [4]: 25.4%; IC50 [5]: 2.39 nM; inhibition in vivo at 10 mg/kg [6]: 41.9%; solubility ([7]; pH 7.4, read-out: solubility): 1.2 µg/mL (≈ 2.01 µM) |
| CN(C)CCCOC(=O)[C@]12CCC(C)(C)C[C@H]1C1=CC[C@@H]3[C@@]4(C)Cc5nccnc5[C@@](C)(CO)[C@@H]4CC[C@@]3(C)[C@]1(C)CC2 | 12.65 | 67.5 | – |
| CCN1CCN(C(=O)[C@]23CCC(C)(C)C[C@H]2C2=CC[C@@H]4[C@@]5(C)Cc6nccnc6[C@@](C)(CO)[C@@H]5CC[C@@]4(C)[C@]2(C)CC3)CC1 | 16.67 | 120 | – |
| CC1(C)CC[C@]2(C(=O)OCC(=O)OCCOCCOCCOCCO)CC[C@]3(C)C(=CC[C@@H]4[C@@]5(C)Cc6nccnc6[C@@](C)(CO)[C@@H]5CC[C@]43C)[C@@H]2C1 | 25.88 | 75.4 | – |
| CC1(C)CC[C@]2(C(=O)N3CCOCC3)CC[C@]3(C)C(=CC[C@@H]4[C@@]5(C)Cc6nccnc6[C@@](C)(CO)[C@@H]5CC[C@]43C)[C@@H]2C1 | 16.37 | 110 | – |
| CC1(C)CC[C@]2(C(=O)OCC(=O)OCCOCCOCCOCCOCCOCCOCCOCCOCCO)CC[C@]3(C)C(=CC[C@@H]4[C@@]5(C)Cc6nccnc6[C@@](C)(CO)[C@@H]5CC[C@]43C)[C@@H]2C1 | 25.16 | 76 | – |
| CC1(C)CC[C@]2(C(=O)OCc3ccccc3)CC[C@]3(C)C(=CC[C@@H]4[C@@]5(C)Cc6nccnc6[C@@](C)(COC(=O)CCC(=O)OCCOCCO)[C@@H]5CC[C@]43C)[C@@H]2C1 | 79.47 | 72.7 | solubility ([7]; pH 7.4): Soluble |
| CC1(C)CC[C@]2(C(=O)O)CC[C@]3(C)C(=CC[C@@H]4[C@@]5(C)Cc6cn[nH]c6[C@@](C)(CO)[C@@H]5CC[C@]43C)[C@@H]2C1 | 99.31 | 109 | – |
| CC1(C)CC[C@]2(C(=O)OCC(=O)OCCOCCO)CC[C@]3(C)C(=CC[C@@H]4[C@@]5(C)Cc6nccnc6[C@@](C)(CO)[C@@H]5CC[C@]43C)[C@@H]2C1 | 26.15 | 81.7 | – |
| CC1(C)CC[C@]2(C(=O)OCc3ccccc3)CC[C@]3(C)C(=CC[C@@H]4[C@@]5(C)Cc6cn[nH]c6[C@@](C)(CO)[C@@H]5CC[C@]43C)[C@@H]2C1 | 21.95 | 83.1 | – |
| CC1(C)CC[C@]2(C(=O)N3CCCCC3)CC[C@]3(C)C(=CC[C@@H]4[C@@]5(C)Cc6nccnc6[C@@](C)(CO)[C@@H]5CC[C@]43C)[C@@H]2C1 | 25.27 | 59.4 | – |
| CN1CCN(C(=O)[C@]23CCC(C)(C)C[C@H]2C2=CC[C@@H]4[C@@]5(C)Cc6nccnc6[C@@](C)(CO)[C@@H]5CC[C@@]4(C)[C@]2(C)CC3)CC1 | 23.51 | 124 | – |
| CC1(C)CC[C@]2(C(=O)OCc3ccccc3)CC[C@]3(C)C(C(=O)C[C@@H]4[C@@]5(C)Cc6nccnc6[C@@](C)(CO)[C@@H]5CC[C@]43C)[C@@H]2C1 (some centres undefined) | 20.77 | 129 | – |
| CC1(C)CC[C@]2(C(=O)OCc3ccccc3)CC[C@]3(C)C(=CC[C@@H]4[C@@]5(C)Cc6nccnc6[C@@](C)(COC(=O)CCC(=O)OCCOCCOCCOCCOCCOCCOCCOCCOCCOCCOCCOCCOCCO)[C@@H]5CC[C@]43C)[C@@H]2C1.CO | 15.93 | 69.7 | solubility ([7]; pH 7.4, read-out: solubility): 789 µg/mL |
| CC1(C)CC[C@]2(C(=O)OCC(=O)OCCOCCOCCO)CC[C@]3(C)C(=CC[C@@H]4[C@@]5(C)Cc6nccnc6[C@@](C)(CO)[C@@H]5CC[C@]43C)[C@@H]2C1 | 28.76 | 80.5 | – |
| Cc1nc2c(s1)C[C@@]1(C)[C@@H](CC[C@]3(C)[C@@H]1CC=C1[C@@H]4CC(C)(C)CC[C@]4(C(=O)O)CC[C@]13C)[C@]2(C)CO | 61.78 | 96 | – |
| CC1(C)CC[C@]2(C(=O)OCc3ccccc3)CC[C@]3(C)C(=CC[C@@H]4[C@@]5(C)Cc6nccnc6[C@@](C)(COC(=O)CCC(=O)OCCOCCOCCOCCO)[C@@H]5CC[C@]43C)[C@@H]2C1 | 11.97 | 90.3 | Activity [2]: 2.4%; remaining at 4 h [9]: 98.3%; remaining at 12 h [10]: 81.8%; remaining at 24 h [11]: 78.9%; Activity [12]: Dose-Dependent Effect; Activity [13]: Dose-Dependent Effect; Activity [14]: Active; Activity [15]: Active; Activity [3]: 20.7%; Activity [4]: 48.9%; solubility ([7]; pH 7.4, read-out: solubility): 21.6 µg/mL (≈ 24.7 µM) |
| Cc1nc2c(s1)C[C@@]1(C)[C@@H](CC[C@]3(C)[C@@H]1CC=C1[C@@H]4CC(C)(C)CC[C@]4(C(=O)OCc4ccccc4)CC[C@]13C)[C@]2(C)CO | 27.85 | 98.6 | – |
| CC1(C)CC[C@]2(C(=O)OCC(=O)OCCOCCOCCOCCOCCOCCOCCOCCOCCOCCOCCOCCOCCO)CC[C@]3(C)C(=CC[C@@H]4[C@@]5(C)Cc6nccnc6[C@@](C)(CO)[C@@H]5CC[C@]43C)[C@@H]2C1 | 39.13 | 73.3 | – |
| CC1(C)CC[C@]2(C(=O)OCc3ccccc3)CC[C@]3(C)C(=CC[C@@H]4[C@@]5(C)Cc6nccnc6[C@@](C)(COC(=O)CCC(=O)OCCOCCOCCOCCOCCOCCOCCOCCOCCO)[C@@H]5CC[C@]43C)[C@@H]2C1 | 15.38 | 70.6 | solubility ([7]; pH 7.4, read-out: solubility): 546 µg/mL (≈ 500 µM) |
| CC1(C)CC[C@]2(C(=O)OCc3ccccc3)CC[C@]3(C)C(=CC[C@@H]4[C@@]5(C)Cc6nccnc6[C@@](C)(COC(=O)CCC(=O)OCCOCCOCCO)[C@@H]5CC[C@]43C)[C@@H]2C1 | 43.54 | 82.5 | solubility ([7]; pH 7.4): Soluble |
| COc1ccc(CCN(C)CCCC(C#N)(c2ccc(OC)c(OC)c2)C(C)C)cc1OC (centres undefined) | – | – | Activity [2]: 2.4%; Activity [3]: 40.6% |
| CC1(C)CC[C@]2(C(=O)O)CC[C@]3(C)C(=CC[C@@H]4[C@@]5(C)CC[C@H](O)[C@@](C)(CO)[C@@H]5CC[C@]43C)[C@@H]2C1 [HEDERAGENIN] | 107.17 | – | – |
| CC(=O)O[C@H]1C(=O)[C@@]2(C)[C@H]([C@H](OC(=O)c3ccccc3)[C@]3(O)C[C@H](OC(=O)[C@H](O)[C@@H](NC(=O)c4ccccc4)c4ccccc4)C(C)=C1C3(C)C)[C@]1(OC(C)=O)CO[C@@H]1C[C@@H]2O [PACLITAXEL] | 103.48 | – | Activity [2]: 2.1%; IC50 [16]: 778 nM |
| CC[C@]1(O)C[C@H]2CN(CCc3c([nH]c4ccccc34)[C@@](C(=O)OC)(c3cc4c(cc3OC)N(C=O)[C@H]3[C@@](O)(C(=O)OC)[C@H](OC(C)=O)[C@]5(CC)C=CCN6CC[C@]43[C@@H]65)C2)C1 [VINCRISTINE] | – | – | IC50 [17]: 9.45 nM |
